Results taken from paper PMC3706105 (Breast cancer research and treatment, 2012).

Experiments:
ALDH1 = experiment: Aldefluor ALDH1 activity in mammospheres; type: cell-based, human; details: MCF-7 primary mammospheres grown with GR-24; vehicle 6%
MCF10A [1] = experiment: Cell cycle analysis; type: cell-based; details: 0.5-10ppm, 48 hours
MDA-MB-231 [2] = experiment: Crystal violet growth assay; type: cell-based, human
Procedure, shortened: (§1)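 Cell seeding in 96-well plates was 1500 cells/well (MDA-MB-231, MDA-MB-436, BJ fibroblasts) or 4000 (MCF-7). Next day, phenol-free DMEM with 10% charcoal-stripped FBS plus test compound at 0.5–10 ppm (1.65–33 μM) or acetone vehicle, for up to 10 days. Plates were fixed and stained 15 min with 0.5% crystal violet/25% methanol, washed, dried, and dye eluted in 0.1 M sodium citrate; absorbance 560 nm, % of vehicle, triplicates ± SD. Day-7 IC50 by linear-regression interpolation.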

MCF-7 mammospheres [3] = experiment: Mammosphere formation; type: cell-based, human; details: MCF-7 primary mammospheres
Procedure, shortened: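 MCF-7 cells trypsinised (0.05% trypsin/EDTA), PBS-washed twice and sieved to single cells. Diluted to 10,000 cells/mL in serum-free phenol-red-free MEBM with 5 μg/ml insulin, 20 ng/ml EGF, 20 ng/ml bFGF, 1× B27 and 0.5 μg/ml hydrocortisone, and plated on ultralow-attachment 96-well plates. Next day, test compound (ppm) or 0.6% acetone final vehicle added; medium replenished every 3–4 days. Spheres over size threshold counted per well at 5×; triplicate wells ± SD, paired t-test.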

MDA-MB-436 [4] = experiment: Crystal violet growth assay; type: cell-based, human
Procedure, shortened: as §1

MCF-7 [5] = experiment: Crystal violet growth assay; type: cell-based, human
Procedure, shortened: as §1

MDA-MB-231 mammospheres = experiment: Mammosphere formation; type: cell-based, human
Procedure, shortened: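 Single-cell MDA-MB-231 suspensions grown as mammospheres in serum-free phenol-red-free CnT-27 medium with growth additives on ultralow-attachment 96-well plates. Next day, test compound (ppm) or vehicle (0.6% acetone final) added; medium replenished every 3–4 days. Mammospheres above size threshold counted per well; triplicate wells, mean ± SD, two-tailed paired t-test versus vehicle.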

MCF-7 [6] = experiment: Cell cycle analysis; type: cell-based, human; details: MCF-7, 10ppm, 48 hours
[7] = test system: MCF-7 secondary mammospheres; experiment: XTT viability assay on mammospheres; type: cell-based, human; details: 5 days
MDA-MB-436 [8] = experiment: Cell cycle analysis; type: cell-based, human; details: MDA-MB-436, 10ppm, 48 hours
BJ fibroblasts = experiment: Crystal violet growth assay; type: cell-based; details: 0.5 to 10ppm, up to 10 days
Procedure, shortened: as §1

MDA-MB-231 [9] = experiment: Cell cycle analysis; type: cell-based, human; details: 48 hours
MAPKAPK = experiment: Immunoblot pT334 MAPKAPK; type: cell-based, human; details: MDA-MB-231, SB203580 exposure
Procedure, shortened: (§2)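 MDA-MB-231 cells treated with test compound, e.g. 10 ppm for 1–24 h. For P38 inhibition, cells were pretreated 1 h with SB203580, then co-treated 4 h. Lysed in Tris pH 7.5/NP-40/SDS/deoxycholate buffer with phosphatase and protease inhibitors. 20–50 μg protein resolved by 10 or 12% SDS-PAGE, wet-transferred and blocked in 5% BSA/TBS-Tween. Phospho-specific primaries at 1:1000, HRP secondaries at 1:5,000, chemiluminescent detection; band densitometry.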

ATF2 = experiment: Immunoblot pATF2; type: cell-based, human
Procedure, shortened: as §2

MDA-MB-436 [10] = experiment: XTT viability assay; type: cell-based, human; details: MDA-MB-436, XTT
Procedure, shortened: (§3)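 Seeding in normal growth medium in 96-well plates: 1500 cells/well for MCF10A, MDA-MB-231 and MDA-MB-436, 4000 for MCF-7. Next day, phenol-free DMEM with 10% charcoal-stripped FBS containing final concentrations of test compound or acetone vehicle, the vehicle matched to the highest dose only. After 3 days, XTT reagent 2–3 h at 37 °C. Absorbance at 450 nm minus 750 nm reference and medium blank, expressed as % of control; IC50 interpolated from sigmoidal dose–response curves.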

MCF-7 [11] = experiment: XTT viability assay; type: cell-based, human; details: MCF-7, XTT
Procedure, shortened: as §3

MCF-7 mammospheres [12] = experiment: Integrity of mature primary mammospheres; type: cell-based, human; details: mature MCF-7 mammospheres; for mammosphere numbers (≥100μM), percentage of vehicle treated control: 5 days of treatment, vehicle control 86.7±6.8
BJ fibroblast = experiment: Cell cycle analysis; type: cell-based; details: 5 ppm, 48 hours
MDA-MB-231 [13] = experiment: XTT viability assay; type: cell-based, human; details: MDA-MB-231, XTT
Procedure, shortened: as §3

P38 MAPK = experiment: Immunoblot pP38; type: cell-based, human; details: densitometry of immunoblot
Procedure, shortened: as §2

MDA-MB-231 cells [14] = experiment: Hoechst33342 nuclear staining; type: cell-based, human; details: MDA-MB-231, 5-10 ppm, 24 hours, Hoechst staining
MCF10A [15] = experiment: XTT viability assay; type: cell-based
T47D = experiment: XTT viability assay; type: cell-based, human
MDA-MB-231 cells [16] = experiment: XTT viability after timed SL exposure and removal; type: cell-based, human; details: MDA-MB-231, 5ppm and 10ppm, XTT at 24 hours
Procedure, shortened: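 MDA-MB-231 cells exposed to test compound at 5 or 10 ppm for 2, 4 or 24 h. Medium was then removed, cells washed, and growth medium without compound added. XTT viability read 24 h after treatment start, as % of vehicle controls, mean ± SD; two-tailed paired Student's t-test against vehicle.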

## CC1=C[C@H](O/C=C2/C(=O)O[C@@H]3c4ccccc4C[C@H]23)OC1=O [GR-24]
ALDH1
  ALDH activity (percentage of ALDH positive cells): 2%
MCF10A [1]
  change in cell cycle distribution: no change
MDA-MB-231 [2]; MDA-MB-231, 7 days
  IC50 of long-term proliferation: 5.7 ppm
MDA-MB-231 [2]; read-out: IC50 of long-term proliferation, MDA-MB-231, 7 days
  IC50: 18.8 µM
MCF-7 mammospheres [3]; 0.5ppm
  mammosphere growth: inhibited to a lesser degree
MCF-7 mammospheres [3]; 1ppm
  mammosphere formation: severely attenuated
MCF-7 mammospheres [3]; 2.5 –5ppm
  mammosphere formation: completely inhibited
MDA-MB-436 [4]; MDA-MB-436, 7 days
  IC50 of long-term proliferation: 5.2 ppm
MDA-MB-436 [4]; read-out: IC50 of long-term proliferation, MDA-MB-436, 7 days
  IC50: 17.2 µM
MCF-7 [5]; MCF-7, 7 days
  IC50 of long-term proliferation: 5.7 ppm
MCF-7 [5]; read-out: IC50 of long-term proliferation, MCF-7, 7 days
  IC50: 18.8 µM
MDA-MB-231 mammospheres; 2.5ppm
  mammosphere growth: severely attenuated
MDA-MB-231 mammospheres; 5ppm
  mammosphere formation: completely blocked
MCF-7 [6]
  change in subG1 fraction: no change
[7]; 2.5ppm
  mammosphere viability (% of vehicle control): 68.6%±12.4
[7]; 5ppm
  reduction of mammosphere viability: approximately 80%
[7]; 5ppm, control 98.4%± 3.4
  mammosphere viability (% of vehicle control): 16.4%± 4.6
MDA-MB-436 [8]
  increase in sub-G1/apoptotic fraction compared to vehicle: 3.4 fold
BJ fibroblasts
  growth compared to vehicle: no significant reduction in growth
MDA-MB-231 [9]; MDA-MB-231, 10ppm
  increase in sub-G1/apoptotic fraction compared to vehicle: 4.6 fold

## C[S+]([O-])c1ccc(-c2nc(-c3ccncc3)c(-c3ccc(F)cc3)[nH]2)cc1 (stereo not drawn) [SB203580, reference compound]
MAPKAPK
  pT334 MAPKAPK phosphorylation: decreased in a dose dependent manner
ATF2; MDA-MB-231, 20 μM to 40 μM
  inhibition of ATF2 phosphorylation following SL treatment: did not inhibit ATF2 phosphorylation

## CC1=CC(O/C=C2/C(=O)c3c(c4cc(-c5scc6c5OCCO6)ccc4n3C)C2C)OC1=O (stereo not drawn) [ST362]
MDA-MB-436 [10]
  IC50 (ppm) at 72hours: 5.9 ppm
MCF-7 [11]
  IC50 (ppm) at 72hours: 8.1 ppm
ATF2; MDA-MB-231, immunoblot, SL treatment 4-8 hours
  phosphorylation of ATF2: induced
MCF-7 mammospheres [3]; 1ppm
  mammosphere formation: significantly inhibited mammosphere formation
MCF-7 mammospheres [3]; 2.5ppm, 7 days
  mammosphere growth: able to block mammosphere growth
MCF-7 mammospheres [12]; 2.5ppm
  mammosphere numbers (≥100μM), percentage of vehicle treated control: 6±1.7%
MCF-7 mammospheres [12]; 5 and 2.5ppm, after 48 hours
  mammosphere morphology: looser morphology and appeared to be dissociating
MCF-7 mammospheres [12]; 5ppm
  mammosphere numbers (≥100μM), percentage of vehicle treated control: 8.3±3.5%
BJ fibroblast; vehicle 0.21
  SubG1/poptosis: 0.72
BJ fibroblast; vehicle 2.510
  Cell Cycle Distribution (%) S: 1.580%
BJ fibroblast; vehicle 10.17
  Cell Cycle Distribution (%) G2: 12.86%
BJ fibroblast; vehicle 84.25
  Cell Cycle Distribution (%) G1: 83.42%
MDA-MB-231 [13]
  IC50 (ppm) at 72hours: 2.9 ppm
P38 MAPK; MDA-MB-231, 4 hours
  increase in pP38 levels compared to vehicle: 5 fold
P38 MAPK; MDA-MB-231, 8 hours
  increase in pP38 levels compared to vehicle: 13 fold
MDA-MB-231 cells [14]
  nuclear changes indicative of apoptosis: increased nuclear condensation and fragmentation
MCF10A [15]
  IC50 (ppm) at 72hours: >15 ppm
MCF10A [15]; between day 10 and 14 (so in the source)
  reduction in viability: 20%
T47D
  IC50 (ppm) at 72hours: 8.6 ppm
MDA-MB-231 cells [16]; SL removed
  cell viability after 2 hours exposure: No changes in cell viability
MDA-MB-231 cells [16]; SL removed, p<0.01
  cell viability after 4 hours exposure: significant decrease in viability
MDA-MB-231 cells [16]; p<0.001
  cell viability after continual exposure (24h) compared to 4 hours exposure: greater reduction in cell viability
MDA-MB-231 [9]; MDA-MB-231, 5 ppm, vehicle 0.41
  SubG1/poptosis: 4.17
MDA-MB-231 [9]; MDA-MB-231, 5 ppm, vehicle 13.02
  Cell Cycle Distribution (%) S: 11.90%
MDA-MB-231 [9]; MDA-MB-231, 5 ppm, vehicle 24.08
  Cell Cycle Distribution (%) G2: 37.93%
MDA-MB-231 [9]; MDA-MB-231, 5 ppm, vehicle 60.43
  Cell Cycle Distribution (%) G1: 42.17%
